DENV2 CPE rescue: DENV2-induced cell death inhibition; DENV2-infected cells, cytopathic effect rescue, plate reader; CPE inhibition, % at 9.99 µM; hit rate 1.7% among 350,000; in the data active = CPE inhibition above about 20%, passing the limit was not always enough; inconclusive = no clear call, values can overlap the other calls; tested in BHK-21 cells;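 also: 0% = median of neutral control wells and 100% = median of positive control wells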
E-selectin induc: induces E-selectin expression in human endothelial cells; P16581; activation, % at 7.58 µM; HUVEC E-selectin immunofluorescence imaging; normalized: neutral wells 0, TNF-alpha wells 100; hit rate 0.37% among 260,000;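 active = mean E-selectin-positive cell signal at least 10% of the positive control, reached in at least 60% of replicates, without over 20% cell loss; inconclusive = no rule given, readout overlaps actives, possibly toxicity-flagged; inactive = the rest, including those meeting only one limit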
Target sequence (P16581 whole entry, looked up): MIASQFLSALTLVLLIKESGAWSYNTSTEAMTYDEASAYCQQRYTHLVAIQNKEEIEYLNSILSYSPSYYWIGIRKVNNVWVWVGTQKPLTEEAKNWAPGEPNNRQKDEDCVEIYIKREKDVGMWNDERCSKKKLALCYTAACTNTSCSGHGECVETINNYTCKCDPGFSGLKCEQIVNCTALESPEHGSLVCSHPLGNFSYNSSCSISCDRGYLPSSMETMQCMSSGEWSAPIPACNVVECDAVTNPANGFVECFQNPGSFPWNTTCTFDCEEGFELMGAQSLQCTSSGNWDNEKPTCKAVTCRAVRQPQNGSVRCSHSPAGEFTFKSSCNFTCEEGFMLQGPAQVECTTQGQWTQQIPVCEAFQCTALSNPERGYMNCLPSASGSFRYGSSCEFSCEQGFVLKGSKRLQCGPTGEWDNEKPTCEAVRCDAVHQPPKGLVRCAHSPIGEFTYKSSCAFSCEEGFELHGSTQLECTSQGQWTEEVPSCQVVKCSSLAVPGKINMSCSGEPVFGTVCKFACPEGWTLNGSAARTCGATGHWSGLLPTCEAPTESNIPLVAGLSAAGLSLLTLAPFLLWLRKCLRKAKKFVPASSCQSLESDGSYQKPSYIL
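Read-out: % PE-positive cells | Test system: HUVEC | Doses: One compound dose added by pin transfer | Buffer or medium: EGM-2 over gelatin coat | Signal: Immunofluorescence imaging | Benchmarks: TNF-alpha, DMSO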
FGF22 binding: binders of recombinant human FGF22 by thermal shift; Q9HCT0; SYPRO orange fluorescence; percent of sucrose octasulfate shift, DMSO zero; AID 651658; hit rate 1.5% among 340,000; activity (Tm shift, normalised), % at 9.99 µM;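 active = mean Tm shift, scaled 0 neutral to 100 positive control, at about 1.3% or above, every replicate too, limit read from the data; inconclusive = no clear call, values can overlap the other calls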
F508del corr: correctors of CFTR F508del function in bronchial epithelial cells; CFBE cells, YFP halide quenching; stimulated with forskolin plus potentiator P3; % fluorescence drop versus neutral controls; hit rate 0.36% among 350,000; activity (quench increase), % at 7.58 µM; AID 720511;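 active = mean added fluorescence quench of at least 8% versus neutral control, with both replicates also reaching 8%; inconclusive = only one of the mean or replicate conditions met; inactive = mean below 8% and not both replicates reaching 8%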;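 also: cells transiently co-express mutant CFTR-F508del with the halide-sensitive YFP; corrector assay measuring rescue of mutant channel to the surface after 24 h compound exposure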
ERAP1 HTS inh: inhibitors of human ERAP1 aminopeptidase. Q9NZ08. recombinant ERAP1, Leu-AMC fluorescence, 60 min. inhibition, % at 10.7 µM. hit rate 0.15% among 340,000;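 active = mean replicate inhibition of at least 30%, or all replicates individually reaching that 30% level; inactive = mean below 30% and not every replicate reaching it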;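 also: 0% = neutral control wells and 100% = L-leucinethiol positive control wells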
Starred values were filed as active, the others as inactive; ? = inconclusive; . = no result shown. Sampled rows, rich in hits. Any-hit rate of the full collection: about 3.7%.

SMILES | DENV2 CPE rescue | E-selectin induc | FGF22 binding | F508del corr | ERAP1 HTS inh
C[C@@H]1CCCCO[C@H](CN(C)CC2CCCCC2)[C@H](C)CN([C@@H](C)CO)C(=O)c2cc(NS(=O)(=O)c3cn(C)cn3)ccc2O1 | 7.3 | 0.7 | -0.7 | 1.8 | -2.0
Cc1noc(C)c1NC(=O)N(C)C[C@@H]1OCCCC[C@@H](C)Oc2ccc(NC(=O)NC3CCCCC3)cc2C(=O)N([C@@H](C)CO)C[C@H]1C | 75.8* | . | . | 0.4 | -5.3
O=[N+]([O-])c1ccc(/C=C/C2=NN(c3ccccc3)C(c3ccco3)C2)o1 (stereo unspecified) | -2.0 | . | 0.2 | 16.1* | 0.2
CC(C)CC#Cc1cnc2c(c1)C(=O)N([C@@H](C)CO)C[C@H](C)[C@H](CN(C)Cc1ccc(C(=O)O)cc1)O2 | 78.1* | 0.0 | -0.2 | -2.2 | -0.7
C[C@@H]1CN([C@@H](C)CO)C(=O)c2cc(NS(=O)(=O)c3cccs3)ccc2O[C@@H]1CN(C)Cc1ccc(Cl)c(Cl)c1 | 10.1 | 0.2 | -0.6 | 4.8 | 1.2
COc1ccc(S(=O)(=O)Nc2ccc3c(c2)C(=O)N([C@@H](C)CO)C[C@H](C)[C@@H](CN(C)Cc2ccc4c(c2)OCO4)OCCCC[C@@H](C)O3)cc1 | 24.2* | 0.0 | 0.1 | 3.7 | -2.0
COCC(=O)Nc1cc(Cl)ccc1C | . | . | 0.2 | -0.2 | 5.4
Cc1noc(C)c1NC(=O)N(C)C[C@@H]1OCCCC[C@H](C)Oc2ccc(NC(=O)NC3CCCCC3)cc2C(=O)N([C@@H](C)CO)C[C@@H]1C | 23.0* | . | . | -1.5 | -6.5
O=C(Cc1ccccn1)NCC[C@H]1CC[C@H](NC(=O)Nc2ccc(C(F)(F)F)cc2)[C@@H](CO)O1 | -3.3 | -0.2 | -0.2 | -1.8 | -4.5
CN(C)CC(=O)N[C@@H]1CC[C@@H](CCn2cc(C3CCCCC3)nn2)O[C@H]1CO | 24.1* | -0.4 | -0.4 | -0.4 | 0.3
C[C@@H]1CN([C@H](C)CO)C(=O)Cc2cc(NC(=O)Cc3cn(C)c4ccccc34)ccc2O[C@H]1CN(C)Cc1ccc2c(c1)OCO2 | 51.2* | . | -0.4 | -1.0 | -0.4
CCN1C(=O)S/C(=C/c2ccc(Oc3ccc([N+](=O)[O-])cn3)c(OC)c2)C1=O | 0.3 | . | 43.4* | 1.5 | -7.4
CCc1ccccc1NC(=O)Nc1cccs1 | -0.9 | . | -0.1 | 0.5 | 1.7
Cc1ccc(S(=O)(=O)Nc2cccc3c2O[C@H](CN(C)C)[C@@H](C)CN([C@@H](C)CO)C3=O)cc1 | 2.7 | -0.1 | 0.1 | 0.8 | -0.6
Cc1cccc(NC(=O)Nc2ccc3c(c2)C(=O)N(C)[C@@H]2CC[C@@H](CC(=O)O)O[C@H]2CO3)c1 | 71.9* | 0.3 | 0.0 | 3.1 | -6.0
COc1ccc([N+](=O)[O-])cc1Nc1c2ccccc2nc2ccccc12 | 4.3 | 3.7 | 0.0 | 13.2* | 3.6
C/C(=N\NC(=O)c1ccc(CSc2nncn2C)cc1)c1cccs1 | -5.7 | 0.1 | 43.3* | 1.1 | -0.1
CN1C(=O)c2cc(NC(=O)C3CC3)ccc2OC[C@H]2O[C@@H](CC(=O)O)CC[C@H]21 | -3.4 | 0.1 | . | -1.0 | 3.4
COc1ccc(Cn2cc(CN3CCc4onc(-c5ccccc5OC)c4C3=O)nn2)cc1 | 12.7 | 0.1 | -0.1 | -0.7 | -0.8
O=C(c1ccc(NS(=O)(=O)c2cccc3cccnc23)cc1)N1CCCCC1 | 0.0 | -3.4 | 43.7* | -0.4 | -2.6
CC(C)Oc1ccc(C2C(C#N)=C(N)Oc3c2oc(CO)cc3=O)cc1 (stereo unspecified) | 3.6 | . | 43.6* | -3.2 | 8.3
Cc1noc(C)c1NC(=O)N(C)C[C@H]1Oc2ccc(NC(=O)c3ccncc3)cc2C(=O)N([C@@H](C)CO)C[C@@H]1C | 9.8 | -0.1 | -0.5 | -1.0 | -1.1
C[C@H]1COC[C@@H](C/C=C/c2ccccc2)N1c1ccccc1 | 10.1 | 0.5 | 43.3* | 1.0 | 1.3
C[C@@H]1CN([C@H](C)CO)C(=O)c2cccc(N(C)C)c2O[C@@H]1CN(C)C | -9.1 | -0.1 | 0.0 | -1.7 | 0.2
CCc1nc(N)nc(N)c1-c1ccc(Cl)c(N=[N+]=[N-])c1 | -8.8 | 0.3 | 0.1 | -5.5 | 1.7
COc1ccc2oc(C(=O)OC(C)C(=O)N3CCC(C)CC3)c(C)c2c1 (stereo unspecified) | 34.1* | . | 0.0 | -2.2 | 3.6
